These results are taken from ChEMBL document CHEMBL1781911, “Verrucamides A-D, antibacterial cyclopeptides from Myrothecium verrucaria” (J Nat Prod, 2011).

≈ marks a conversion by molar mass, not a printed value. Square brackets hold non-standard residues; d marks the D form. Peptide text beside a SMILES is read from it. NMeT = CN[C@H](C(=O)O)[C@@H](C)O; aIle = CC[C@@H](C)[C@H](N)C(=O)O; dNMeF = CN[C@H](Cc1ccccc1)C(=O)O; NMeV = CN[C@H](C(=O)O)C(C)C; NMeS = CN[C@@H](CO)C(=O)O; dNMeA = CN[C@H](C)C(=O)O

One may read the IC50 as the point on the concentration scale where inhibition reaches its midpoint. High values mean weaker potency in that assay, low ones greater potency in that assay. One may read the MIC as the lowest concentration that inhibits growth of the organism. Low values mean a more susceptible organism, high ones a less susceptible organism.

For the experiment, the system named is Staphylococcus aureus. Description: Antibacterial activity against Staphylococcus aureus Col CGMCC 1.2465 after 24 hrs by NCCLS […] method. The experiment is classed as functional, organism-based. The settings on record: COL CGMCC 1.2465, 24 h. In short, it runs like this:
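Broth microdilution in triplicate per NCCLS guidance; strain grown in Mueller-Hinton broth, 3-4 colonies cultured at 37 °C for 24 h, final inoculum 10^6 cells/mL in MHB. Samples from 10 mg/mL DMSO stocks, serially diluted; ampicillin positive control. Incubated 37 °C for 24 h, growth read as absorbance at 595 nm.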
As to `CC1(C)S[C@@H]2[C@H](NC(=O)[C@H](N)c3ccccc3)C(=O)N2[C@H]1C(=O)O` [AMPICILLIN], the IC50 amounted to 0.09 µg/mL (≈ 0.258 µM) and inhibition of growth (MIC) required 0.625 µg/mL (≈ 1.79 µM).

`CC[C@@H](C)[C@@H]1NC(=O)CNC(=O)[C@@H](C)N(C)C(=O)[C@H](C(C)C)NC(=O)[C@H]([C@@H](C)O)N(C)C(=O)[C@H](C(C)C)NC(=O)[C@H]([C@@H](C)O)N(C)C(=O)[C@H](C(C)C)NC(=O)CNC(=O)[C@@H](Cc2ccccc2)N(C)C(=O)[C@H](C(C)C)NC(=O)[C@H](CO)NC(=O)[C@H]([C@H](C)CC)N(C)C(=O)[C@H](CO)N(C)C1=O` [VERRUCAMIDE A] returned an IC50 of 3.59 µg/mL (≈ 2.54 µM) and an MIC of 10 µg/mL (≈ 7.06 µM).

In turn, `CC[C@@H](C)[C@@H]1NC(=O)CNC(=O)[C@@H](C)N(C)C(=O)[C@H](C(C)C)NC(=O)[C@H]([C@@H](C)O)N(C)C(=O)[C@H](C(C)C)NC(=O)[C@H]([C@@H](C)O)N(C)C(=O)[C@H](C(C)C)NC(=O)CNC(=O)[C@@H](Cc2ccccc2)N(C)C(=O)[C@H](C(C)C)NC(=O)[C@H](CO)NC(=O)[C@H](C(C)C)N(C)C(=O)[C@H](CO)N(C)C1=O` [VERRUCAMIDE B] (cyclo(GV[NMeT]V[NMeT]V[dNMeA]G[aIle][NMeS][NMeV]SV[dNMeF])) came in with an IC50 of 5.31 µg/mL (≈ 3.79 µM) and an MIC of 20 µg/mL (≈ 14.3 µM).

As to `CC[C@@H](C)[C@H]1C(=O)N[C@@H](CO)C(=O)N[C@@H](C(C)C)C(=O)N(C)[C@H](Cc2ccccc2)C(=O)NCC(=O)N[C@@H](C(C)C)C(=O)N(C)[C@@H]([C@@H](C)O)C(=O)N[C@@H](C(C)C)C(=O)N(C)[C@@H]([C@@H](C)O)C(=O)N[C@@H](C(C)C)C(=O)N(C)[C@H](C)C(=O)NCC(=O)N[C@@H](C(C)C)C(=O)N(C)[C@@H](CO)C(=O)N1C` [VERRUCAMIDE C], the IC50 stood at 4.45 µg/mL (≈ 3.17 µM) and the MIC is 10 µg/mL (≈ 7.13 µM).

`CC(C)[C@@H]1NC(=O)[C@H]([C@@H](C)O)N(C)C(=O)[C@H](C(C)C)NC(=O)[C@H]([C@@H](C)O)N(C)C(=O)[C@H](C(C)C)NC(=O)CNC(=O)[C@@H](Cc2ccccc2)N(C)C(=O)[C@H](C(C)C)NC(=O)[C@H](CO)NC(=O)[C@H](C(C)C)N(C)C(=O)[C@H](CO)N(C)C(=O)[C@H](C(C)C)NC(=O)CNC(=O)[C@@H](C)N(C)C1=O` [VERRUCAMIDE D] returned an IC50 of 9.09 µg/mL (≈ 6.55 µM) and an MIC of 40 µg/mL (≈ 28.8 µM).
